From ChEMBL document CHEMBL5724801, “EUbOPEN Chemogenomics Library - Multiplex” (2024)
Several values for one entry are separate records, joined by “and”; a condition that tells them apart may be missing. Identical values can stand only once.

Tested on: U2OS
Assay: Multiplex assay against U2OS
Format: toxicity, cell-based
Details: human
Method in brief: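 Compound was added to live cells that had been stained at seeding with Hoechst33342, BioTracker Green Microtubule Cytoskeleton Dye, MitoTracker Red and Annexin V Alexa Fluor 680, and imaging followed on a CQ1 microscope at 37°C and 5% CO2. CellPathfinder machine-learning gating divided cells into Hoechst high-intensity objects or normal cells, normal cells into healthy, pyknosed or fragmented nuclei, and pyknosed cells into mitotic or apoptotic. Tubulin, mitochondrial-mass and membrane-permeability phenotypes are per cents of healthy-nucleus cells.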

[1] = 12 h, 1 µM, compound concentration 1 uM
[2] = 12 h, 10 µM, compound concentration 10 uM
[3] = 24 h, 1 µM, compound concentration 1 uM
[4] = 24 h, 10 µM, compound concentration 10 uM
[5] = 48 h, 1 µM, compound concentration 1 uM
[6] = 48 h, 10 µM, compound concentration 10 uM

## CCC(=O)OCC(=O)[C@@]1(OC(=O)CC)[C@@H](C)C[C@H]2[C@@H]3CCC4=CC(=O)C=C[C@]4(C)[C@@]3(Cl)[C@@H](O)C[C@@]21C [BECLOMETHASONE DIPROPIONATE]
[1]
  Population Apoptotic (%): 84% and 71%
  Population Fragmented Nuclei (%): 23% and 18%
  Population Healthy Nuclei (%): 64% and 75%
  Population Hoechst High Intensity Objects (%): 1% and 0%
  Population Membrane Permeable-Phenotype (%): 11% and 13%
  Population Mitochondria Different-Phenotype (%): 4% and 8%
  Population Mitotic Cells (%): 15% and 28%
  Population Normal (%): 98% and 99%
  Population Pyknosed Nuclei (%): 12% and 6%
  Population Tubulin-Different-Phenotype (%): 6% and 4%
  Total Cell Count: 160 and 111
[2]
  Population Apoptotic (%): 65% and 68%
  Population Healthy Nuclei (%): 40% and 69%
  Population Hoechst High Intensity Objects (%): 4%
  Population Membrane Permeable-Phenotype (%): 67% and 48%
  Population Mitochondria Different-Phenotype (%): 73% and 97%
  Population Mitotic Cells (%): 34% and 31%
  Population Normal (%): 95%
  Population Pyknosed Nuclei (%): 17% and 18%
  Population Tubulin-Different-Phenotype (%): 80% and 97%
  Total Cell Count: 176 and 109
[3]
  Population Apoptotic (%): 78% and 87%
  Population Fragmented Nuclei (%): 21% and 15%
  Population Healthy Nuclei (%): 67% and 71%
  Population Hoechst High Intensity Objects (%): 2% and 0%
  Population Membrane Permeable-Phenotype (%): 2% and 6%
  Population Mitochondria Different-Phenotype (%): 4% and 5%
  Population Mitotic Cells (%): 21% and 12%
  Population Normal (%): 97% and 99%
  Population Pyknosed Nuclei (%): 10% and 13%
  Population Tubulin-Different-Phenotype (%): 1% and 3%
  Total Cell Count: 217 and 123
[4]
  Population Apoptotic (%): 74% and 64%
  Population Fragmented Nuclei (%): 35% and 12%
  Population Healthy Nuclei (%): 45% and 69%
  Population Hoechst High Intensity Objects (%): 3% and 9%
  Population Membrane Permeable-Phenotype (%): 40% and 43%
  Population Mitochondria Different-Phenotype (%): 72% and 86%
  Population Mitotic Cells (%): 25% and 35%
  Population Normal (%): 96% and 90%
  Population Pyknosed Nuclei (%): 18% and 17%
  Population Tubulin-Different-Phenotype (%): 66% and 76%
  Total Cell Count: 174 and 106
[5]
  Population Apoptotic (%): 91% and 85%
  Population Fragmented Nuclei (%): 22% and 10%
  Population Healthy Nuclei (%): 68% and 75%
  Population Hoechst High Intensity Objects (%): 2%
  Population Membrane Permeable-Phenotype (%): 5% and 8%
  Population Mitochondria Different-Phenotype (%): 2% and 5%
  Population Mitotic Cells (%): 8% and 14%
  Population Normal (%): 97%
  Population Pyknosed Nuclei (%): 9% and 14%
  Population Tubulin-Different-Phenotype (%): 2% and 3%
  Total Cell Count: 268 and 152
[6]
  Population Apoptotic (%): 80% and 70%
  Population Fragmented Nuclei (%): 36% and 21%
  Population Healthy Nuclei (%): 47% and 65%
  Population Hoechst High Intensity Objects (%): 4% and 6%
  Population Membrane Permeable-Phenotype (%): 20% and 16%
  Population Mitochondria Different-Phenotype (%): 26% and 36%
  Population Mitotic Cells (%): 20% and 29%
  Population Normal (%): 95% and 93%
  Population Pyknosed Nuclei (%): 15% and 13%
  Population Tubulin-Different-Phenotype (%): 14% and 10%
  Total Cell Count: 199 and 131

## O=c1ccc2ccc(OCCCCN3CCN(c4cccc5sccc45)CC3)cc2[nH]1 [BREXPIPRAZOLE]
[1]
  Population Apoptotic (%): 73% and 55%
  Population Fragmented Nuclei (%): 23% and 16%
  Population Healthy Nuclei (%): 62% and 69%
  Population Hoechst High Intensity Objects (%): 6% and 2%
  Population Membrane Permeable-Phenotype (%): 40% and 32%
  Population Mitochondria Different-Phenotype (%): 19% and 24%
  Population Mitotic Cells (%): 26% and 44%
  Population Normal (%): 93% and 97%
  Population Pyknosed Nuclei (%): 13% and 14%
  Population Tubulin-Different-Phenotype (%): 36% and 30%
  Total Cell Count: 178 and 126
[2]
  Population Apoptotic (%): 86% and 82%
  Population Fragmented Nuclei (%): 31% and 21%
  Population Healthy Nuclei (%): 27% and 43%
  Population Hoechst High Intensity Objects (%): 6% and 9%
  Population Membrane Permeable-Phenotype (%): 57% and 53%
  Population Mitochondria Different-Phenotype (%): 82% and 90%
  Population Mitotic Cells (%): 13% and 17%
  Population Normal (%): 93% and 90%
  Population Pyknosed Nuclei (%): 41% and 35%
  Population Tubulin-Different-Phenotype (%): 83% and 95%
  Total Cell Count: 220 and 109
[3]
  Population Apoptotic (%): 68% and 66%
  Population Fragmented Nuclei (%): 26% and 12%
  Population Healthy Nuclei (%): 55% and 67%
  Population Hoechst High Intensity Objects (%): 3%
  Population Membrane Permeable-Phenotype (%): 19% and 22%
  Population Mitochondria Different-Phenotype (%): 22% and 28%
  Population Mitotic Cells (%): 31% and 33%
  Population Normal (%): 96%
  Population Pyknosed Nuclei (%): 18% and 19%
  Population Tubulin-Different-Phenotype (%): 18% and 16%
  Total Cell Count: 181 and 128
[4]
  Population Apoptotic (%): 93% and 91%
  Population Fragmented Nuclei (%): 30% and 19%
  Population Healthy Nuclei (%): 25% and 26%
  Population Hoechst High Intensity Objects (%): 13% and 22%
  Population Membrane Permeable-Phenotype (%): 47% and 56%
  Population Mitochondria Different-Phenotype (%): 67% and 86%
  Population Mitotic Cells (%): 6% and 8%
  Population Normal (%): 86% and 77%
  Population Pyknosed Nuclei (%): 44% and 54%
  Population Tubulin-Different-Phenotype (%): 76% and 91%
  Total Cell Count: 213 and 112
[5]
  Population Apoptotic (%): 64% and 73%
  Population Fragmented Nuclei (%): 21% and 22%
  Population Healthy Nuclei (%): 61% and 56%
  Population Hoechst High Intensity Objects (%): 4% and 2%
  Population Mitochondria Different-Phenotype (%): 12% and 31%
  Population Mitotic Cells (%): 35% and 26%
  Population Normal (%): 95% and 97%
  Population Pyknosed Nuclei (%): 16% and 21%
  Population Tubulin-Different-Phenotype (%): 8% and 18%
  Total Cell Count: 240 and 161
[6]
  Population Apoptotic (%): 96% and 100%
  Population Fragmented Nuclei (%): 45% and 29%
  Population Healthy Nuclei (%): 12% and 14%
  Population Hoechst High Intensity Objects (%): 26% and 32%
  Population Membrane Permeable-Phenotype (%): 45% and 70%
  Population Mitochondria Different-Phenotype (%): 30% and 90%
  Population Mitotic Cells (%): 3% and 0%
  Population Normal (%): 73% and 67%
  Population Pyknosed Nuclei (%): 41% and 56%
  Population Tubulin-Different-Phenotype (%): 40% and 90%
  Total Cell Count: 215 and 105
